Results as given in ChEMBL document CHEMBL1130193, “Synthesis, cardiotonic activity, and structure-activity relationships of 17 beta-guanylhydrazone derivatives of 5 beta-androstane-3 beta, 14 beta-diol acting on the Na+,K(+)-ATPase receptor” (J Med Chem, 1997).

Assays:
Cavia porcellus [1] = species: Cavia porcellus; assay: (§1) In vitro inotropic activity was determined by the affects of contractile force on guinea pig left atrium.; type: functional, organism-based; conditions: Cardiac atrium
Outline: (§2)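 Isolated atrium preparations in solution bubbled with 95% O2/5% CO2, driven by platinum electrodes with square-wave pulses at 1 Hz (1 ms, twice threshold voltage). After 60 min equilibration, cumulative concentrations were added, each kept until maximal response or arrhythmias appeared.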

[2] = % of preparations of arrhythmogenic activity was determined by the onset of the first series of ectopic beats; type: functional, Heart; design: concentration or dose not given beside the values; outline: as §2
[3] = Arrhythmogenic activity was determined by the onset of the first series of ectopic beats; type: functional, Heart; outline: as §2
Cavia porcellus [4] = species: Cavia porcellus; assay: In vitro inotropic activity was determined by the affects of contractile force on guinea pig left atrium; type: functional, Cardiac atrium; outline: as §2
Cavia porcellus [5] = species: Cavia porcellus; assay: In vitro inotropic activity was determined by the affects of contractile force on guinea pig left atrium; Maximal increase in force of contraction; type: functional; conditions: Cardiac atrium; outline: as §2
[6] = target: Sodium/potassium-transporting ATPase subunit alpha-1 (Canis lupus familiaris, UniProt P50997); assay: Inhibition of Na+/K+ ATPase from dog kidney
Cavia porcellus [7] = species: Cavia porcellus; assay: as §1; type: functional, Cardiac atrium; outline: as §2

SMILES	EC50 (Cavia porcellus [1]) [µM]	Activity [2] [%]	Activity [3] [µM]	concentration giving Emax (Cavia porcellus [4]) [µM]	Emax (Cavia porcellus [5]) [%]	IC50 [6] [nM]	concentration giving Emax (Cavia porcellus [7]) [µM]
C[C@H]1O[C@@H](O[C@H]2[C@@H](O)C[C@H](O[C@H]3[C@@H](O)C[C@H](O[C@H]4CC[C@@]5(C)[C@H](CC[C@@H]6[C@@H]5C[C@@H](O)[C@]5(C)[C@@H](C7=CC(=O)OC7)CC[C@]65O)C4)O[C@@H]3C)O[C@@H]2C)C[C@H](O)[C@@H]1O [DIGOXIN]	0.4	50	3	1	–	–	–
C[C@]12CC[C@H](O)C[C@H]1CC[C@@H]1[C@@H]2CC[C@]2(C)[C@@H](/C=N/NC3=NCCCN3)CC[C@]12O	5	–	30	30	62	–	–
C[C@]12CC[C@H](O)C[C@H]1CC[C@@H]1[C@@H]2CC[C@]2(C)[C@@H](CNN=C(N)N)CC[C@]12O.Cl	8	0	100	30	166	2000	–
C[C@]12CC[C@H](O)C[C@H]1CC[C@@H]1[C@@H]2CC[C@]2(C)[C@@H](/C=N/N=C(N)N)CC[C@]12O.Cl	4	57	30	30	265	1580	–
C[C@]12CC[C@H](O)C[C@H]1CC[C@@H]1[C@@H]2CC[C@]2(C)[C@@H](C3=CC(=O)OC3)CC[C@]12O [DIGITOXIGENIN]	0.6	60	10	–	200	500	3
C[C@]12CC[C@H](O)C[C@H]1CC[C@@H]1[C@@H]2CC[C@]2(C)[C@@H](/C=C/C=N/NC3=NCCN3)CC[C@]12O	9	50	100	100	136	–	–
C[C@]12CC[C@H](O)C[C@H]1CC[C@@H]1[C@@H]2CC[C@]2(C)[C@@H](/C=C/C3=CC(=O)OC3)CC[C@]12O	14	0	300	–	110	3980	100
C[C@]12CC[C@H](O)C[C@H]1CC[C@@H]1[C@@H]2CC[C@]2(C)[C@@H](/C=C/C=C/C=N/N=C(N)N)CC[C@]12O	15	100	300	100	98	7940	–
C[C@]12CC[C@H](O)C[C@H]1CC[C@@H]1[C@@H]2CC[C@]2(C)[C@@H](/C=C/C=N/N=C(N)N)CC[C@]12O	0.4	20	3	3	140	160	–
C[C@]12CC[C@H](O)C[C@H]1CC[C@@H]1[C@@H]2CC[C@]2(C)[C@@H](/C=N/NC3=NCCN3)CC[C@]12O	17	0	300	300	129	–	–
